Assay outcomes from PubChem.
Sampled rows, rich in hits. Any-hit rate of the full collection: about 1.9%.
DSG3 Ab inh = blocks pemphigus antibody binding to human desmoglein-3 | binding (percent of control), % at 10 µM | AID 588358 | P32926 | DSG3-coupled beads, scFv-anti-DSG3-GFP binding, flow cytometry; active compounds read low | actives 0.48% (n = 310,000);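 active = binding more than 3 SD below its plate's average and above zero; inconclusive = below that plate limit but binding exactly zero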;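 note: hits lower antibody fragment binding to DSG3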
Target sequence (P32926 whole entry, looked up, the tested form may be a part): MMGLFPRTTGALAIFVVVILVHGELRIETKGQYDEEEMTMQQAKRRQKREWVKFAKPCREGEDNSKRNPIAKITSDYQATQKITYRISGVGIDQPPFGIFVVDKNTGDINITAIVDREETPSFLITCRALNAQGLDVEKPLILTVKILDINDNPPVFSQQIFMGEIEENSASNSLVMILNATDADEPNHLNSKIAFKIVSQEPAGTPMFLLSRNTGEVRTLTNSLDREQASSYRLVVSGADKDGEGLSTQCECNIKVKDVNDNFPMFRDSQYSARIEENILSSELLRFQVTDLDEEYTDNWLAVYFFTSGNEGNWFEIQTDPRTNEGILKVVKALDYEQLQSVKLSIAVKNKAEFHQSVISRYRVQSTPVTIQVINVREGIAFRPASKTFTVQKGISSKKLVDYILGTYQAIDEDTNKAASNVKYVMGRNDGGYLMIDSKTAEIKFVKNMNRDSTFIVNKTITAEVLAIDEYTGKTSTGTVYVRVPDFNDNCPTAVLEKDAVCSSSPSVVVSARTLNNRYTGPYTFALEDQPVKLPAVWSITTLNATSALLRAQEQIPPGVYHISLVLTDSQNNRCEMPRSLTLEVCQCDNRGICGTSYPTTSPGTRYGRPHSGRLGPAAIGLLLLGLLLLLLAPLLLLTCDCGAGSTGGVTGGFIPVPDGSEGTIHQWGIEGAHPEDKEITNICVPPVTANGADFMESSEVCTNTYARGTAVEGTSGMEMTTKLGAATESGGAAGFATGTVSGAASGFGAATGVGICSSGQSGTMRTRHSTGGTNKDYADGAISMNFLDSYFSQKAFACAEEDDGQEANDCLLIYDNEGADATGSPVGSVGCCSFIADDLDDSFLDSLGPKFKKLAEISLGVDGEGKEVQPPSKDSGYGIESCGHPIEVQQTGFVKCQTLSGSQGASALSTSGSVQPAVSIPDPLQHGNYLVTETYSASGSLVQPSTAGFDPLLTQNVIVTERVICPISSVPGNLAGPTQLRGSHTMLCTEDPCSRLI
Rce1 inhib = blocks yeast Ras-converting enzyme; Q03530; yeast membranes, quenched prenylated peptide cleavage fluorescence; calls only; actives 0.27% (n = 290,000);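 active = fall in fluorescence gain of 50% or more versus controls, with final raw signal at or below 3038400; inconclusive = same 50% fall but final raw signal above 3038400; inactive = fall in fluorescence gain under 50%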;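 note: plate controls were neutral control wells for no effect and wells lacking membranes for full effect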
TbMetRS inhib = Trypanosoma brucei MetRS inhibition; purified T. brucei MetRS, ATP depletion, Kinase-Glo luminescence; inhibition, % at 11.9 µM; actives 0.4% (n = 360,000);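 active = inhibition above a per-plate cutoff of the control wells' mean inhibition plus 3 SD, cut at about 5.5% in these data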;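 note: 0% = DMSO wells median and 100% = median of wells with control inhibitor compound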
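Dosing: 11.9 µM single point; system: parasite MetRS enzyme; technique: luminescence of leftover ATP; times: 15 min enzyme-compound preincubation, 2 h reaction, 10 min detection, 25 °C; replicates: each compound tested once; read-out basis: percent inhibition relative to median high and low control wells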
core dimer inh = blocks dimerization of HCV core protein; TR-FRET GST/Flag-core106 dimerization, 1536-well; inhibition, % at 5 µM; actives 0.33% (n = 300,000);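 active = inhibition above the mean of all tested compounds plus 3 SD, set per screening campaign, cut at about 45% in these data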
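Assay system: Tagged HCV core106 pair (GST and Flag) | Buffer or medium: KF-containing HEPES buffer, pH 7.45, DTT, CHAPS, BSA | Also added: Eu donor and XL665 acceptor anti-tag antibodies | Dosing: One concentration, 5 µM, in 0.5% DMSO | Timing: 4 h at 22.5 °C | Technique: TR-FRET 671 and 617 nm emission | Repeats: Singlicate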
NadD block = blocks S. aureus nicotinate mononucleotide adenylyltransferase. actives 0.78% (n = 360,000). purified NadD enzyme, colorimetric absorbance read-out. inhibition, % at 20 µM. AID 602399; in the data active = inhibition above about 26%
Active calls of the source: *.

Results for O=C1/C(=C/c2cccnc2)Oc2cc(OS(=O)(=O)c3ccc(Cl)cc3)ccc21 ?
DSG3 Ab inh: 104; Rce1 inhib: inactive; TbMetRS inhib: 0; core dimer inh: 2; NadD block: 7

What do the screens show for `COC(=O)C(CC(=O)c1ccc(Cl)cc1)c1ccccc1` (configuration not stated)?
DSG3 Ab inh: 103; TbMetRS inhib: 0; NadD block: -2

Results for CC(=O)Nc1cc(C(F)(F)F)ccc1Oc1cccc(Br)c1 ?
DSG3 Ab inh: 106; Rce1 inhib: active; TbMetRS inhib: 1; core dimer inh: -2; NadD block: -8

Results for Cc1cc(=O)oc2cc(OCC(=O)Nc3ccc(S(=O)(=O)N(C)C)cc3)ccc12 ?
DSG3 Ab inh: 71*; TbMetRS inhib: 0; core dimer inh: 0; NadD block: 1

Results for C=CCC(NC(=O)N(C)C)(C(C)=O)C(=O)OC (configuration not stated) ?
TbMetRS inhib: 0

Results for O=C(Nc1nc(-c2cccnc2)cs1)c1ccccc1Cl ?
DSG3 Ab inh: 101; Rce1 inhib: inactive; TbMetRS inhib: 0; core dimer inh: 4; NadD block: 3

How did O=C(N/N=C/C1CC=CCC1)c1ccc(O)cc1O (configuration not stated) do in these assays?
DSG3 Ab inh: 123; Rce1 inhib: active; TbMetRS inhib: 0; core dimer inh: 0; NadD block: -5

What do the screens show for `Cc1ccc(S(=O)(=O)Nn2c(C)ccc2C)cc1`?
Rce1 inhib: inactive; TbMetRS inhib: -1; core dimer inh: 67*; NadD block: 28

Results for COc1cccc(=O)c2c(C)oc(C)c12 ?
DSG3 Ab inh: 96; Rce1 inhib: inactive; TbMetRS inhib: 0; core dimer inh: 0; NadD block: 1

How did COc1cccc(NC(=O)C2C3C=CC4(O3)C2C(=O)N(CCCN2CCC(C)CC2)C4C(=O)NC2CCCCC2)c1 (configuration not stated) do in these assays?
DSG3 Ab inh: 108; Rce1 inhib: inactive; TbMetRS inhib: 0; core dimer inh: 7; NadD block: -6

What do the screens show for `COc1cccc(OC)c1C(=O)Nc1nc2ccc(S(C)(=O)=O)cc2s1`?
DSG3 Ab inh: 95; Rce1 inhib: inactive; TbMetRS inhib: 0; core dimer inh: -5; NadD block: 3

How did CC(=O)Oc1ccc(C(=O)Nc2ccc(S(=O)(=O)NCC3CCCO3)cc2)cc1 (configuration not stated) do in these assays?
DSG3 Ab inh: 109; Rce1 inhib: active; TbMetRS inhib: 0; core dimer inh: 3; NadD block: -5

How did O=C(N/N=C\c1ccc(Cl)cc1Cl)c1sccc1-n1cccc1 do in these assays?
Rce1 inhib: inactive; TbMetRS inhib: -1; core dimer inh: 18; NadD block: -6

What do the screens show for `Cc1ccccc1OC(C)C(=O)N1CCC(Cc2ccccc2)CC1` (configuration not stated)?
Rce1 inhib: active; TbMetRS inhib: 0; core dimer inh: -2; NadD block: -5

How did N/C(Cc1ccc([N+](=O)[O-])cc1)=N\OC(=O)c1ccc2ccccc2c1 do in these assays?
DSG3 Ab inh: 108; Rce1 inhib: active; TbMetRS inhib: 0; core dimer inh: 2; NadD block: -8

Results for CC1=C(C)C(C)=C(C#N)C(=C(C#N)C#N)N1 ?
DSG3 Ab inh: 96; Rce1 inhib: active; TbMetRS inhib: 0; core dimer inh: 0; NadD block: 2

What do the screens show for `O=C(Nc1ccccc1)OCCOc1ccccc1Br`?
DSG3 Ab inh: 69*; Rce1 inhib: inactive; TbMetRS inhib: -1; NadD block: -10

How did CN(C)/N=C/c1ccc(N2CCOCC2)cc1 do in these assays?
DSG3 Ab inh: 99; Rce1 inhib: inactive; TbMetRS inhib: 0; core dimer inh: -2; NadD block: 0

Results for Cc1cc(C)c2nc(NNC(=O)c3ccc(S(=O)(=O)N4CCCC(C)C4)cc3)sc2c1 (configuration not stated) ?
DSG3 Ab inh: 95; Rce1 inhib: inactive; TbMetRS inhib: -1; core dimer inh: 16; NadD block: 15

How did CCOC(=O)C[C@H]1c2ccccc2S(=O)(=O)N1Cc1cc(OC)c(OC)c(OC)c1 do in these assays?
DSG3 Ab inh: 93; Rce1 inhib: active; TbMetRS inhib: 0; core dimer inh: -8; NadD block: -2

Results for CCN(CC)CCCNc1cc(C)nc2cc(-c3cccs3)nn12 ?
DSG3 Ab inh: 94; Rce1 inhib: active; TbMetRS inhib: -1; core dimer inh: 0; NadD block: -8

Results for CCC1Oc2ccc(C)cc2N(CC(=O)NCCCN2CCCC2)C1=O (configuration not stated) ?
DSG3 Ab inh: 108; Rce1 inhib: inactive; TbMetRS inhib: 0; core dimer inh: -6; NadD block: -1

Results for Cc1ccc(C)n1-c1cc(S(=O)(=O)N2CCOCC2)ccc1N1CCCC1 ?
DSG3 Ab inh: 77; Rce1 inhib: inactive; TbMetRS inhib: 1; core dimer inh: 19; NadD block: 35*

How did CC(C)CC(OC(=O)c1cccs1)C(=O)NCc1ccco1 (configuration not stated) do in these assays?
DSG3 Ab inh: 96; Rce1 inhib: inactive; TbMetRS inhib: -1; core dimer inh: 49*; NadD block: 21

What do the screens show for `CCCCCn1c(NC(=O)c2ccco2)c(S(=O)(=O)c2ccc(C)cc2)c2nc3ccccc3nc21`?
DSG3 Ab inh: 106; Rce1 inhib: inactive; TbMetRS inhib: 5; core dimer inh: 23; NadD block: 14

How did CCOc1cc(S(=O)(=O)N(Cc2ccccc2)Cc2ccccc2)c(OCC)cc1-n1cnnn1 do in these assays?
DSG3 Ab inh: 101; Rce1 inhib: active; TbMetRS inhib: 0; NadD block: -6

How did CCCc1c(C(=O)Nc2ccc(F)cc2C)cnn1-c1ccccc1 do in these assays?
Rce1 inhib: inactive; TbMetRS inhib: 1; core dimer inh: 1; NadD block: 6

Results for COc1ccc(OC)c(-c2csc(NC(=O)COC(=O)c3ccc(NC(=O)CC#N)cc3)n2)c1 ?
TbMetRS inhib: 0; NadD block: 48*

What do the screens show for `C=CCOc1c(Br)cc(CNc2ccc(NC(=O)C(C)C)c(OC)c2)cc1OCC`?
Rce1 inhib: inactive; TbMetRS inhib: -1; core dimer inh: 9; NadD block: 12

What do the screens show for `CCOC(=O)C1=C(C)N(CCCC(=O)O)C(=O)NC1c1ccccc1OC(=O)c1cccs1` (configuration not stated)?
Rce1 inhib: active; core dimer inh: 13

How did CC(=O)Nc1ccc(CNc2nc(NC(C)C)nc3cc(-c4ccccc4)sc23)cc1 do in these assays?
TbMetRS inhib: 0; NadD block: 22
